In the library only some 2.6% were active in any assay of this set; here they are far more common.
WT yeast gro inh – growth inhibition of WT strain, primary screen, mitochondrial fusion inhibitor project, WT and mutant strains, chemical genetic. inhibition, % at 10 µM. mitochondrial fusion phenotypic screen. 190,000 tested, 2.1% active; in the data active = inhibition above about 58%; tested in S. cerevisiae
TNAP inh noacc – human TNAP enzyme inhibitors, primary screen, biochemical, luminescent, no phosphate acceptor, uHTS; purified TNAP, CDP-star luminescence, 30 min; inhibition, % at 20 µM; 200,000 tested, 0.26% active; AID 1012, 2008;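 active = tissue-nonspecific alkaline phosphatase inhibition above about 50% at 20 µM in the single-dose screen, limit read from the data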
Target sequence (P05186 whole entry, looked up): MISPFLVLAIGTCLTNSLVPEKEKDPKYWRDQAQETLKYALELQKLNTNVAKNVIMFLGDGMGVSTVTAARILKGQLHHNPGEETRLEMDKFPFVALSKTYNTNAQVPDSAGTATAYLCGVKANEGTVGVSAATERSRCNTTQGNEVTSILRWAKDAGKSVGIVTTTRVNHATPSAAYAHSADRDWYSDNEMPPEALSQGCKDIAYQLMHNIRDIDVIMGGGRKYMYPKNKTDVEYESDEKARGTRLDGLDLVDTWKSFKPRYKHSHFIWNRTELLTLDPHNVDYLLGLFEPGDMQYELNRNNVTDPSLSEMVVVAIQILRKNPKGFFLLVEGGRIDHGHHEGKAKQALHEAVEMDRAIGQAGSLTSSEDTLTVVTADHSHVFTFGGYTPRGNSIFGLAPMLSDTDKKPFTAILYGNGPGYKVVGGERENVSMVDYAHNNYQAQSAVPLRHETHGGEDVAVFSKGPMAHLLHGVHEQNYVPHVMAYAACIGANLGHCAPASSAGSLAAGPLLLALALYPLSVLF
Arbovirus inh – antivirals against arbovirus infection, primary screen, cell-based, full library, 10K replicate subset; arbovirus infection cell-based antiviral screen; inhibition, % at 10 µM; AID 1251, 2008; 200,000 tested, 0.37% active; in the data active = inhibition above about 30%
TNAP inh hiacc – human TNAP enzyme inhibitors, primary screen, biochemical, luminescent, high phosphate acceptor level, uHTS. purified TNAP, CDP-star luminescence, 1 M DEA. 200,000 tested, 0.03% active. Alkaline phosphatase, tissue-nonspecific isozyme (Homo sapiens), P05186. inhibition, % at 20 µM;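 active = over 50% inhibition of tissue-nonspecific alkaline phosphatase at 20 µM in the single-dose screen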
TNAP act hiacc – TNAP activators at high phosphate acceptor level, primary screen, biochemical, luminescence, uHTS; purified TNAP, CDP-star luminescence, 1 M DEA, 30 min; hits give high values; 0 = EDTA background, 1 = DMSO-only activity; 200,000 tested, under 10 active; AID 1136, 2008; activation factor at 20 µM; Alkaline phosphatase, tissue-nonspecific isozyme (Homo sapiens), P05186;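 active = activation factor at least 2 at 20 µM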
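Control set: EDTA negative control, DMSO positive control / Assay system: human TNAP / Quantity: TNAP 1/800 final / Evaluation: TNAP activation factor scaled between EDTA and DMSO control wells / Measured by: luminescent substrate turnover signal / Compound dosing: one dose, 20 µM / Times: 30 min enzyme reaction at room temperature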
Hits are given with their value; n = inactive.

SMILES	WT yeast gro inh	TNAP inh noacc	Arbovirus inh	TNAP inh hiacc	TNAP act hiacc
O=C(COC(=O)C12CC3CC(CC(O)(C3)C1)C2)Nc1ccccc1OC(F)F	58.4	n	n	n	n
Cc1ccc(Cn2cccc2C2=NC(C)CO2)cc1 (stereo not given)	n	n	n	n	n
O=C(COC(=O)CCCN=C1NS(=O)(=O)c2ccccc21)NC(=O)NC1CCCC1	n	n	n	n	n
COc1ccc(NC(=O)CNc2cccc(C#N)c2)cc1Cl	71.2	n	n	n	n
CN1CC(=O)N2[C@H](c3ccc4c(c3)OCO4)c3[nH]c4ccccc4c3C[C@@H]2C1=O	n	n	n	n	n
O=C(COC(=O)CC(c1ccccc1)c1ccccc1)NCc1ccc(Cl)cc1	63.4	n	n	n	n
COc1ccc(NC(=O)c2cc3cccc(OC)c3oc2=Nc2ccc(C(=O)O)cc2)cc1OC	n	n	31.5	n	n
CNC(=S)N(Cc1ccc(OC)cc1)Cc1cc2ccc(C)cc2[nH]c1=O	n	n	n	n	n
CCCCn1nnc(NC(=S)NC(=O)c2ccc(-c3cccc(Cl)c3Cl)o2)n1	78	n	n	n	n
Cc1ccc(Cl)cc1N1CCN(CC(=O)NC2CCCc3ccccc32)CC1 (stereo not given)	74	n	n	n	n
COc1ccccc1N1CCN(C(=O)c2oc3ccc(F)cc3c2C)CC1	n	n	n	n	n
Cc1cccc(Cn2nc(C)cc2NC(=O)CCCn2ccc([N+](=O)[O-])n2)c1	n	n	n	n	n
C=CCn1c(=S)[nH]c2scc(-c3ccc(C)o3)c2c1=O	65	n	n	n	n
Cc1ccc(C(=O)C(C)OC(=O)c2n[nH]c(=O)c3ccccc23)cc1 (stereo not given)	n	n	n	n	n
CC(c1nccs1)N(C)C(=O)CCc1nnc(CCc2ccccc2)o1 (stereo not given)	n	n	n	n	n
c1cncc(-c2nc(NCC3COc4ccccc4O3)c3ccccc3n2)c1 (stereo not given)	67	n	n	n	n
CCCn1c2c(c(O)c(C(=O)Nc3nc4ccccc4s3)c1=O)CCCC2	n	n	43.3	n	n
CC(C)c1nc(SCC(=O)Nc2nc3c(s2)CCCC3)c2ccccc2n1	62	n	n	n	n
COc1ccc(-c2nc(SCc3ccccc3)n(C(=O)c3ccco3)n2)cc1	n	n	n	n	n
CCc1ccc(NC(=O)CO/N=C(\C)c2cc3ccccc3o2)cc1	n	n	n	n	n
COc1cccc(-c2ccc(C#N)c(OC(=O)c3c(Cl)cccc3Cl)n2)c1	62	n	n	n	n
CCCCSCCCNC(=S)Nc1ccccc1C	73	n	n	n	n
Cc1nc(Nc2ccc(C(=O)O)cc2)sc1-c1ccccc1	n	n	n	n	n
O=C(/C=C/c1ccc(Cl)cc1Cl)N(Cc1ccc(Cl)cc1)C1CCS(=O)(=O)C1 (stereo not given)	59	n	n	n	n
O=C1N=c2ccccc2=C1c1sc(Nc2ccc(O)cc2)nc1O	n	82	36	n	n
SMILES	WT yeast gro inh	TNAP inh noacc	Arbovirus inh	TNAP inh hiacc	TNAP act hiacc
CCCCS(=O)(=O)/C=C\C1C2C=CC(C2)C1S(=O)(=O)CCCC (stereo not given)	n	n	n	n	n
O=C(CNC(=O)C1COc2ccccc2O1)N/N=C/c1ccc(O)cc1O (stereo not given)	n	n	n	n	n
O=C(Nc1ccc([N+](=O)[O-])cc1)Nc1ccc(N2CCOCC2)c2nonc12	79	n	n	n	n
C=C(C)c1cccc(C(C)(C)NC(=O)Nc2ccc(Cl)cn2)c1	74	n	n	n	n
CCc1cccc(CC)c1NC(=S)NC(C)c1ccccc1 (stereo not given)	60	n	n	n	n
COc1ccccc1N1CCN(c2ncnc3c2oc2ccccc23)CC1	61	n	n	n	n
O=C(COC(=O)C12CC3CC(CC(C3)C1)C2)Nc1ccccc1F	n	n	n	n	n
Cc1ccc2ncnc(Nc3ccccc3)c2c1	n	n	n	n	n
O=C(NCc1ccco1)c1cc2sccc2n1Cc1ccccc1	61	n	n	n	n
